Common to all, as to type: functional
Assay [1] concerns MCF7. Kind of assay: Growth inhibition of human MCF7 cells at 50 uM after 48 hrs by MTT assay. The conditions noted are these: MCF7, 48 h, read-out: GI. The gist of the method: (§1)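 Single-concentration MTT screen at 50 µM over 48 h in 96-well plates. Compounds giving >50% inhibition were rescreened at 30 µM. OD read at 570 nm, reference 620 nm. Result expressed as % growth inhibition versus untreated control. Mitomycin C, adriamycin or 5-fluorouracil used as positive controls. Mean ± SD of three independent experiments.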
On the technique in general: Tetrazolium dyes change colour on reduction, which living cells bring about.

Assay [2] deals with HL-60. Kind of assay: Growth inhibition of human HL60 cells at 50 uM after 48 hrs by MTT assay. As to conditions: HL-60, 48 h, read-out: GI. The gist of the method:
as §1

Assay [3] deals with PC-3. Kind of assay: Growth inhibition of human PC3 cells at 50 uM after 48 hrs by MTT assay. The conditions noted are these: PC-3, 48 h, read-out: GI. The gist of the method:
as §1

The subject of assay [4] is ASPC1. Kind of assay: Growth inhibition of human AsPC1 cells at 50 uM after 48 hrs by MTT assay. The conditions noted are these: ASPC1, 48 h, read-out: GI. The method, boiled down:
as §1

The test system of assay [5] is MIA PaCa-2. Kind of assay: Growth inhibition of human MIAPaCa2 cells at 50 uM after 48 hrs by MTT assay. As to conditions: MIA PaCa-2, 48 h, read-out: GI. The method, boiled down:
as §1

Assay [6] concerns Caco-2. Kind of assay: Growth inhibition of human Caco2 cells at 50 uM after 48 hrs by MTT assay. The conditions noted are these: Caco-2, 48 h, read-out: GI. The method, boiled down: as §1
Assay [7] has as its system MDA-MB-435. Kind of assay: Growth inhibition of human MDA-MB-435 cells at 50 uM after 48 hrs by MTT assay. As to conditions: MDA-MB-435, 48 h, read-out: GI. The method, boiled down:
as §1

Turning to `COc1ccc(/C=C/C(=O)c2cc3c(c4c2OC(C)(C)CC4)OC(C)(C)CC3)cc1`, the inhibition of growth at 50 µM is 7% in assay [1]; 5% in assay [2]; 63% in assay [3]; 12% in assay [4]; 30% in assay [5]; 16% in assay [6]. In addition, the inhibition of growth at 50 µM in assay [7] was determined as 53%.

For `COc1cc(OC)c(/C=C/C(=O)c2cc3c(c4c2OC(C)(C)CC4)OC(C)(C)CC3)c(OC)c1`, the inhibition of growth at 50 µM in assay [1] was 26%; in assay [2], 77%; in assay [3] it was 62%; in assay [4], 5%; in assay [5], 27%; in assay [6], 17%. Besides, the inhibition of growth at 50 µM in assay [7] came to 32%.

With `CC1(C)CCc2cc(C(=O)/C=C/c3ccccc3Cl)c3c(c2O1)CCC(C)(C)O3`, the inhibition of growth at 50 µM worked out at 9% in assay [1]; 41% in assay [2]; 52% in assay [3]; 15% in assay [4]; 31% in assay [5]; 11% in assay [6]. In addition, in assay [7], the inhibition of growth at 50 µM was 33%.

As to `COc1ccc(OC)c(/C=C/C(=O)c2cc3c(c4c2OC(C)(C)CC4)OC(C)(C)CC3)c1`, the inhibition of growth at 50 µM was found to be 15% in assay [1]; 27% in assay [2]; 36% in assay [3]; 2% in assay [4]; 17% in assay [5]; 23% in assay [6]. Also, the inhibition of growth at 50 µM in assay [7] came to 52%.

On to `CC1(C)CCc2cc(C(=O)/C=C/c3ccccc3)c3c(c2O1)CCC(C)(C)O3`, for which the inhibition of growth at 50 µM was 14% in assay [1]; 32% in assay [2]; 51% in assay [3]; 17% in assay [4]; 24% in assay [5]; 34% in assay [6]. The inhibition of growth at 50 µM in assay [7] was 47%.

`Cc1ccc(/C=C/C(=O)c2cc3c(c4c2OC(C)(C)CC4)OC(C)(C)CC3)cc1`: the inhibition of growth at 50 µM in assay [1] turned out to be 15%; in assay [2], 18%; in assay [3], 48%; in assay [4] it was 2%; in assay [5], 41%; in assay [6], 11%. In assay [7], the inhibition of growth at 50 µM was found to be 38%.

With `CC1(C)CCc2cc(C(=O)/C=C/c3ccc(Br)cc3)c3c(c2O1)CCC(C)(C)O3`, the inhibition of growth at 50 µM worked out at 16% in assay [1]; 25% in assay [2]; 33% in assay [3]; 27% in assay [4]; 45% in assay [5]; 28% in assay [6]. Besides, in assay [7], the inhibition of growth at 50 µM was 52%.

In the case of `CC1(C)CCc2cc(C(=O)/C=C/c3ccc(F)cc3)c3c(c2O1)CCC(C)(C)O3`, the inhibition of growth at 50 µM worked out at 17% in assay [1]; 38% in assay [2]; 59% in assay [3]; 28% in assay [4]; 38% in assay [5]; 12% in assay [6]. In assay [7], the inhibition of growth at 50 µM is 52%.

For `CC1(C)CCc2cc(C(=O)/C=C/c3cccc(Cl)c3)c3c(c2O1)CCC(C)(C)O3`, the inhibition of growth at 50 µM came to 16% in assay [1]; 60% in assay [2]; 59% in assay [3]; 24% in assay [4]; 24% in assay [5]; 31% in assay [6]. Further, the inhibition of growth at 50 µM in assay [7] is 54%.

The values above are taken from ChEMBL document CHEMBL2331355, “Synthesis, structure activity relationship and mode of action of 3-substitutedphenyl-1-(2,2,8,8-tetramethyl-3,4,9,10-tetrahydro-2H,8H-pyrano[2,3-f]chromen-6-yl)-propenones as novel anticancer agents in human leukaemia HL-60 cells” (Eur J Med Chem, 2013).
